According to the M2OR odorant receptor database:

How the values were obtained:
Settings in all cases: stereoisomer not certain
UniProt Q8VGL0 = target: T1, UniProt Q8VGL0
T1 sequence (whole entry): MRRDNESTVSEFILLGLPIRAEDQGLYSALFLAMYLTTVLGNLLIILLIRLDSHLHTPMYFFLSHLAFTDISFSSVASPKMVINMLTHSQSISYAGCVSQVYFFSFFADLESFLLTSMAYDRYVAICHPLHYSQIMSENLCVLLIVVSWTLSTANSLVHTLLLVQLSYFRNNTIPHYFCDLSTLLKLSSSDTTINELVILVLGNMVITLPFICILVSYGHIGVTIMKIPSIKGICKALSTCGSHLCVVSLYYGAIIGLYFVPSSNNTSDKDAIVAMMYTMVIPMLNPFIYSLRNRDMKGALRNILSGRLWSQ
In short: (§1)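 Whether a receptor–molecule pair is responsive (active) rests on the original authors' judgment that its measured signal was statistically different from baseline. Pairs without that judgment are non-responsive (inactive). Sources used varied assay methods, commonly transient luciferase assays in mammalian cell lines.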

UniProt Q8VGU3 = target: T2, UniProt Q8VGU3
T2 sequence (whole entry): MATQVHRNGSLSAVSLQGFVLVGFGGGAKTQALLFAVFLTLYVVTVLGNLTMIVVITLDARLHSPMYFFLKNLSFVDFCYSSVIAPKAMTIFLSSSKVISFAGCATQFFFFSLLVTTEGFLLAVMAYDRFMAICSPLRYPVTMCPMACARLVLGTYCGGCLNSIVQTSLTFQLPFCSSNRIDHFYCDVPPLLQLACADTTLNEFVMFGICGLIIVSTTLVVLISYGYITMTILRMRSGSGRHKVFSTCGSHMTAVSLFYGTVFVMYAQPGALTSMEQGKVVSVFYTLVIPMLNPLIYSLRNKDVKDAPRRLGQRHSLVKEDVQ
In short: as §1

UniProt Q8VGV7 = target: T3, UniProt Q8VGV7
T3 sequence (whole entry): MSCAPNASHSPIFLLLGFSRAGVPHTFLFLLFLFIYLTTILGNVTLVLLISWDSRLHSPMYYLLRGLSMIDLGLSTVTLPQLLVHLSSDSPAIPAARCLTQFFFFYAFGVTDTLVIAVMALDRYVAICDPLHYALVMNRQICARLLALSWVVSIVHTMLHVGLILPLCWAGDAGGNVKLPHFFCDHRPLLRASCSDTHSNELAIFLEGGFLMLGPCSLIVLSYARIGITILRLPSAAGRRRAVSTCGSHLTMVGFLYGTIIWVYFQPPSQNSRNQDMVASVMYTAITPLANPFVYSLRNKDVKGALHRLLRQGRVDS
In short: as §1

UniProt Q8VGX3 = target: T4, UniProt Q8VGX3
T4 sequence (whole entry): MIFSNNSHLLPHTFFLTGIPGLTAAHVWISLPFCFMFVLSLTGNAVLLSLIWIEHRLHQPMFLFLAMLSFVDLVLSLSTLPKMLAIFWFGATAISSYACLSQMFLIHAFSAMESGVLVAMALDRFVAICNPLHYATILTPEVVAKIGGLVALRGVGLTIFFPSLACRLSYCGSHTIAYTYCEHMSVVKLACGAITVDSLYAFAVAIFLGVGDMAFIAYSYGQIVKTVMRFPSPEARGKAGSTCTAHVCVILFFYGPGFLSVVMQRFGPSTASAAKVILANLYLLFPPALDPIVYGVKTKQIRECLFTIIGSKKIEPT
In short: as §1

UniProt Q8VGX5 = target: T5, UniProt Q8VGX5
T5 sequence (whole entry): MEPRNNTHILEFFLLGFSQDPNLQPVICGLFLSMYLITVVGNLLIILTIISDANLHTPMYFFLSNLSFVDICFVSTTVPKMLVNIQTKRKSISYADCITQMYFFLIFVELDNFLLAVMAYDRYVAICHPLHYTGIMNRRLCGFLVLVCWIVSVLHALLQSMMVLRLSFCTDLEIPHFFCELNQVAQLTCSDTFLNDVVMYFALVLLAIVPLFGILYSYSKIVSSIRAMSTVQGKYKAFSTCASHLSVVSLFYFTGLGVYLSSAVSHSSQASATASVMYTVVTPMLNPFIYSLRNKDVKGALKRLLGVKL
In short: as §1

UniProt Q8VGZ2 = target: T6, UniProt Q8VGZ2
T6 sequence (whole entry): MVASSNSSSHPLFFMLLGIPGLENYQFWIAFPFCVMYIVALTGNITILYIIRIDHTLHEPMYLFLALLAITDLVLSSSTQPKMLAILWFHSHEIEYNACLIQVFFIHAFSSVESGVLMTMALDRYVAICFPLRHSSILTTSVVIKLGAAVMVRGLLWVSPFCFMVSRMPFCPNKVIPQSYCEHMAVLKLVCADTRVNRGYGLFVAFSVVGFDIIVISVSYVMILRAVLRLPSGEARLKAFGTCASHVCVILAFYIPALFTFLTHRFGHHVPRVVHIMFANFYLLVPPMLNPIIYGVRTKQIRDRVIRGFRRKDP
In short: as §1

UniProt Q8VGZ7 = target: T7, UniProt Q8VGZ7
T7 sequence (whole entry): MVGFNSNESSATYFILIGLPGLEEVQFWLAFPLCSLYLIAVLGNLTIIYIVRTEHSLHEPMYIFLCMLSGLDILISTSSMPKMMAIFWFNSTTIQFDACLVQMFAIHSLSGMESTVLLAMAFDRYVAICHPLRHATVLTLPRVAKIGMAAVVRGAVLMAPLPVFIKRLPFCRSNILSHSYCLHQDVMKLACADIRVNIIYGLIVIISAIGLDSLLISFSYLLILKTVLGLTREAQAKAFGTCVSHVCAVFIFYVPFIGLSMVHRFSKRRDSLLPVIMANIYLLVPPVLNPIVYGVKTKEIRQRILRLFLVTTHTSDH
In short: as §1

UniProt Q8VH16 = target: T8, UniProt Q8VH16
T8 sequence (whole entry): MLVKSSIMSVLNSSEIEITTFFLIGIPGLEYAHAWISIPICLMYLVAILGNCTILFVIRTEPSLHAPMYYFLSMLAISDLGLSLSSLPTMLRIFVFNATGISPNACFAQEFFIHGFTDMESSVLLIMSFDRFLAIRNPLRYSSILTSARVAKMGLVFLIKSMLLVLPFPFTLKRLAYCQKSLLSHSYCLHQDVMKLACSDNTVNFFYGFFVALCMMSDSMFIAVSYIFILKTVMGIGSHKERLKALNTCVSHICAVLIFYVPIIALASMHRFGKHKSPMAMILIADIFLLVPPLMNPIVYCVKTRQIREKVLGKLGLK
In short: as §1

UniProt Q8VH20 = target: T9, UniProt Q8VH20
T9 sequence (whole entry): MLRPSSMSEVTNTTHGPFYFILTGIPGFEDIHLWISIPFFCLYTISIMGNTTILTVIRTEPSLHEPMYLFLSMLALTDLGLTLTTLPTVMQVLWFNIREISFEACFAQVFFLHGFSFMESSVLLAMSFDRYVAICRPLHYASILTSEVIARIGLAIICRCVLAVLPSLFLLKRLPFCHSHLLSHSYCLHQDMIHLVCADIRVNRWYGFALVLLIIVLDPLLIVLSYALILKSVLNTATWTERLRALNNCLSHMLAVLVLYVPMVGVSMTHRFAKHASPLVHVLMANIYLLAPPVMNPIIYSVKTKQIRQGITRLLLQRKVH
In short: as §1

Measured: odorant receptor agonist call;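 note: active if original authors judged signal statistically different from baseline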

COc1ccc(C=O)cc1
inactive: all assays above
